Experimental data: ChEMBL document CHEMBL3297654, “Synthesis, antimicrobial and cytotoxic activities, and structure-activity relationships of gypsogenin derivatives against human cancer cells” (Eur J Med Chem, 2014)
Converted amounts (≈) assume the structure as drawn. The source made the active and inactive calls. The rule behind the calls is not given here.

Tests used:
[1] = tested on: HeLa; test: Antiproliferative activity against human HeLa cells after 24 and 72 hrs by MTT assay; assay type: functional, cell-based
Method in brief: (§1)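 ATCC human cell lines are kept in RPMI, DMEM or McCoy's 5A with 10–15% heat-inactivated FCS at 37 °C and 5% CO2. They are seeded at 1×10^4–1×10^5 cells/mL in 48-well plates and exposed to 0.5, 10, 20 or 40 µM. Viability is read by MTT (590 nm) at 24 and 72 h. Growth is expressed relative to untreated cells and IC50 is fitted, in triplicate.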

[2] = tested on: MCF7; test: Induction of necrosis in human MCF7 cells at 20 uM after 48 hrs by Hoechst 33258/propidium iodide staining based phase contrast microscopic analysis; assay type: functional
Method in brief: (§2)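 Cells in 48-well plates treated with 0.5, 10, 20 or 40 µM for 24 and 48 h. Values are read at 48 h, 20 µM for test agents and 0.5 µM for controls. Staining is Hoechst 33258/propidium iodide double staining with fluorescence microscopy. Blue nuclei are viable or early-to-mid apoptotic, and pink nuclei are late apoptotic or necrotic. Apoptosis and necrosis are scored from chromatin condensation as % of cells. Cells are grown at 37 °C in 5% CO2 in RPMI, DMEM or McCoy's 5A with 10–15% heat-inactivated FCS.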

[3] = tested on: Micrococcus luteus; test: Antimicrobial activity against Micrococcus luteus ATCC 9341 assessed as zone of inhibition at 30 uL for 24 hrs at 30 degC by disk diffusion test; assay type: functional, organism-based
Method in brief: (§3)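 Agar well diffusion on Mueller Hinton agar seeded with 0.1 mL broth culture (18–24 h), adjusted to 0.5 McFarland (about 1×10^8 bacteria or 1×10^6 yeast cells/mL). A 6 mm well is filled with 30 µL of compound from a fresh 1000 µg/mL DMSO stock. Plates are held at 30 °C for 24 h and inhibition zone diameter is read in mm.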

[4] = tested on: Salmonella typhimurium; test: Antimicrobial activity against Salmonella typhimurium ATCC 14028 assessed as zone of inhibition at 30 uL for 24 hrs at 37 degC by disk diffusion test; assay type: functional, organism-based; details: Salmonella enterica subsp. enterica serovar Typhimurium
Method in brief: (§4)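 Compound (30 µL of a fresh 1000 µg/mL DMSO stock) goes into a 6 mm well cut in Mueller Hinton agar inoculated with 0.1 mL broth culture adjusted to 0.5 McFarland (about 1×10^8 cells/mL). Plates are incubated 24 h at 37 °C, then zone of inhibition diameter is measured in mm.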

[5] = tested on: Klebsiella pneumoniae; test: Antimicrobial activity against Klebsiella pneumoniae ATCC 13882 assessed as zone of inhibition at 30 uL for 24 hrs at 37 degC by disk diffusion test; assay type: functional, organism-based; method in brief: as §4
[6] = tested on: Bacillus cereus; test: Antimicrobial activity against Bacillus cereus ATCC 11778 for 24 hrs by microdillution method; assay type: functional
Method in brief: (§5)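 Broth microdilution. Compound is dissolved in DMSO (2 mg/mL) and diluted in Mueller Hinton broth as two-fold serial dilutions from 256 to 0.125 µg/mL. Bacteria are pre-grown in nutrient broth at 30 °C, and the final inoculum is about 10^6 cfu/mL. Tests are incubated 37 °C for 24 h. MIC is the lowest concentration giving complete inhibition. Streptomycin is the positive control.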

[7] = tested on: HL-60; test: Antiproliferative activity against human HL60 cells after 24 and 72 hrs by MTT assay; assay type: functional, cell-based; method in brief: as §1
[8] = tested on: SAOS-2; test: Induction of necrosis in human Saos2 cells at 20 uM after 48 hrs by Hoechst 33258/propidium iodide staining based […] microscopic analysis; assay type: functional; method in brief: as §2
[9] = tested on: MCF7; test: Antiproliferative activity against human MCF7 cells after 24 and 72 hrs by MTT assay; assay type: functional, cell-based; method in brief: as §1
[10] = tested on: HeLa; test: Induction of necrosis in human HeLa cells at 20 uM after 48 hrs by Hoechst 33258/propidium iodide staining based phase contrast microscopic analysis; assay type: functional; method in brief: as §2
[11] = Antiproliferative activity against human Saos2 cells after 24 and 72 hrs by MTT assay; assay type: functional, cell-based; details: SAOS-2; method in brief: as §1
[12] = tested on: Escherichia coli; test: Antimicrobial activity against Escherichia coli ATCC 25922 assessed as zone of inhibition at 30 uL for 24 hrs at 37 degC by disk diffusion test; assay type: functional, organism-based; method in brief: as §4
[13] = tested on: Caco-2; test: Induction of necrosis in human Caco2 cells at 20 uM after 48 hrs by Hoechst 33258/propidium iodide staining based phase contrast microscopic analysis; assay type: functional; method in brief: as §2
[14] = tested on: MCF7; test: Induction of apoptosis in human MCF7 cells at 20 uM after 48 hrs by Hoechst 33258/propidium iodide staining based phase contrast microscopic analysis; assay type: functional; method in brief: as §2
[15] = tested on: Nakaseomyces glabratus; test: Antimicrobial activity against Candida glabrata assessed as zone of inhibition at 30 uL for 24 hrs at 30 degC by disk diffusion test; assay type: functional, organism-based; method in brief: as §3
[16] = tested on: Cyberlindnera jadinii; test: Antimicrobial activity against Candida utilis ATCC 9950 assessed as zone of inhibition at 30 uL for 24 hrs at 30 degC by disk diffusion test; assay type: functional, organism-based; method in brief: as §3
[17] = tested on: Candida tropicalis; test: Antimicrobial activity against Candida tropicalis assessed as zone of inhibition at 30 uL for 24 hrs at 30 degC by disk diffusion test; assay type: functional, organism-based; method in brief: as §3
[18] = tested on: HL-60; test: Induction of apoptosis in human HL60 cells at 20 uM after 48 hrs by Hoechst 33258/propidium iodide staining based phase contrast microscopic analysis; assay type: functional; method in brief: as §2
[19] = tested on: Staphylococcus aureus; test: Antimicrobial activity against Staphylococcus aureus ATCC 25923 assessed as zone of inhibition at 30 uL for 24 hrs at 37 degC by disk diffusion test; assay type: functional, organism-based; method in brief: as §4
[20] = tested on: HT-29; test: Antiproliferative activity against human HT-29 cells after 24 and 72 hrs by MTT assay; assay type: functional, cell-based; method in brief: as §1
[21] = tested on: HeLa; test: Induction of apoptosis in human HeLa cells at 20 uM after 48 hrs by Hoechst 33258/propidium iodide staining based phase contrast microscopic analysis; assay type: functional; method in brief: as §2
[22] = tested on: Bacillus subtilis; test: Antimicrobial activity against Bacillus subtilis ATCC 6633 assessed as zone of inhibition at 30 uL for 24 hrs at 30 degC by disk diffusion test; assay type: functional; method in brief: as §3
[23] = tested on: HT-29; test: Induction of necrosis in human HT-29 cells at 20 uM after 48 hrs by Hoechst 33258/propidium iodide staining based phase contrast microscopic analysis; assay type: functional; method in brief: as §2
[24] = tested on: Staphylococcus epidermidis; test: Antimicrobial activity against Staphylococcus epidermidis ATCC 12228 assessed as zone of inhibition at 30 uL for 24 hrs at 37 degC by disk diffusion test; assay type: functional, organism-based; method in brief: as §4
[25] = tested on: Saccharomyces cerevisiae; test: Antimicrobial activity against Saccharomyces cerevisiae ATCC 9763 assessed as zone of inhibition at 30 uL for 24 hrs at 30 degC by disk diffusion test; assay type: functional, organism-based; method in brief: as §3
[26] = tested on: Bacillus thuringiensis; test: Antimicrobial activity against Bacillus thuringiensis assessed as zone of inhibition at 30 uL for 24 hrs at 30 degC by disk diffusion test; assay type: functional; method in brief: as §3
[27] = tested on: Candida albicans; test: Antimicrobial activity against Candida albicans ATCC 10231 assessed as zone of inhibition at 30 uL for 24 hrs at 30 degC by disk diffusion test; assay type: functional, organism-based; method in brief: as §3
[28] = tested on: HL-60; test: Induction of necrosis in human HL60 cells at 20 uM after 48 hrs by Hoechst 33258/propidium iodide staining based phase contrast microscopic analysis; assay type: functional; method in brief: as §2
[29] = tested on: Caco-2; test: Induction of apoptosis in human Caco2 cells at 20 uM after 48 hrs by Hoechst 33258/propidium iodide staining based phase contrast microscopic analysis; assay type: functional; method in brief: as §2
[30] = tested on: Pseudomonas aeruginosa; test: Antimicrobial activity against Pseudomonas aeruginosa ATCC 35032 assessed as zone of inhibition at 30 uL for 24 hrs at 37 degC by disk diffusion test; assay type: functional, organism-based; method in brief: as §4
[31] = tested on: Bacillus thuringiensis; test: Antimicrobial activity against Bacillus thuringiensis for 24 hrs by microdillution method; assay type: functional; method in brief: as §5
[32] = tested on: Proteus vulgaris; test: Antimicrobial activity against Proteus vulgaris ATCC 33420 assessed as zone of inhibition at 30 uL for 24 hrs at 37 degC by disk diffusion test; assay type: functional, organism-based; method in brief: as §4
[33] = tested on: Enterococcus faecalis; test: Antimicrobial activity against Enterococcus faecalis ATCC 29212 assessed as zone of inhibition at 30 uL for 24 hrs at 37 degC by disk diffusion test; assay type: functional, organism-based; method in brief: as §4
[34] = tested on: SAOS-2; test: Induction of apoptosis in human Saos2 cells at 20 uM after 48 hrs by Hoechst 33258/propidium iodide staining based phase contrast microscopic analysis; assay type: functional; method in brief: as §2
[35] = tested on: Bacillus cereus; test: Antimicrobial activity against Bacillus cereus ATCC 11778 assessed as zone of inhibition at 30 uL for 24 hrs at 30 degC by disk diffusion test; assay type: functional; method in brief: as §3
[36] = tested on: Bacillus subtilis; test: Antimicrobial activity against Bacillus subtilis ATCC 6633 for 24 hrs by microdillution method; assay type: functional; method in brief: as §5
[37] = tested on: HT-29; test: Induction of apoptosis in human HT-29 cells at 20 uM after 48 hrs by Hoechst 33258/propidium iodide staining based phase contrast microscopic analysis; assay type: functional; method in brief: as §2
[38] = tested on: Caco-2; test: Antiproliferative activity against human Caco2 cells after 24 and 72 hrs by MTT assay; assay type: functional, cell-based; method in brief: as §1

| IC50 [1] | IC50 [7] | IC50 [9] | IC50 [20] | Structure (SMILES) | Activity [2] | diameter of the inhibition zone (DIZ) [3] | diameter of the inhibition zone (DIZ) [4] | diameter of the inhibition zone (DIZ) [5] | Activity [8] | Activity [10] | IC50 [11] | diameter of the inhibition zone (DIZ) [12] | Activity [13] | Activity [14] | diameter of the inhibition zone (DIZ) [15] | diameter of the inhibition zone (DIZ) [16] | diameter of the inhibition zone (DIZ) [17] | Activity [18] | diameter of the inhibition zone (DIZ) [19] | Activity [21] | also measured |
| --- | --- | --- | --- | --- | --- | --- | --- | --- | --- | --- | --- | --- | --- | --- | --- | --- | --- | --- | --- | --- | --- |
| 35 µM | 10.8 µM | 20.5 µM | 11.1 µM | CC(=O)O[C@H]1CC[C@]2(C)[C@H]3CC=C4[C@@H]5CC(C)(C)CC[C@]5(C(=O)O)CC[C@@]4(C)[C@]3(C)CC[C@H]2[C@]1(C)C=O | 29% | inactive | inactive | inactive | 44% | 33% | 8.24 µM | inactive | 55% | 5% | inactive | inactive | inactive | 8% | inactive | 4% | MIC ([6]; ATCC 11778, 24 h): 128 µg/mL (≈ 250 µM); diameter of the inhibition zone (DIZ) [22]: 11 mm; Activity [23]: 20%; diameter of the inhibition zone (DIZ) [24]: inactive; diameter of the inhibition zone (DIZ) [25]: inactive; diameter of the inhibition zone (DIZ) [26]: 10 mm; diameter of the inhibition zone (DIZ) [27]: inactive; Activity [28]: 25%; Activity [29]: 3%; diameter of the inhibition zone (DIZ) [30]: inactive; MIC [31]: 128 µg/mL (≈ 250 µM); diameter of the inhibition zone (DIZ) [32]: inactive; diameter of the inhibition zone (DIZ) [33]: inactive; Activity [34]: 3%; diameter of the inhibition zone (DIZ) [35]: 9 mm; MIC ([36]; ATCC 6633, 24 h): 64 µg/mL (≈ 125 µM); Activity [37]: 0.8%; IC50 [38]: 17.4 µM |
| 287 µM | 6.74 µM | 65.2 µM | 10.3 µM | CC(=O)O[C@H]1CC[C@]2(C)[C@H]3CC=C4[C@@H]5CC(C)(C)CC[C@]5(C(=O)OCc5ccccc5)CC[C@@]4(C)[C@]3(C)CC[C@H]2[C@]1(C)C=O | 36% | inactive | inactive | inactive | 45% | 68% | 10.7 µM | inactive | 37% | 5% | inactive | inactive | inactive | 3% | inactive | 2% | MIC [6]: inactive; diameter of the inhibition zone (DIZ) [22]: inactive; Activity [23]: 29%; diameter of the inhibition zone (DIZ) [24]: inactive; diameter of the inhibition zone (DIZ) [25]: inactive; diameter of the inhibition zone (DIZ) [26]: inactive; diameter of the inhibition zone (DIZ) [27]: inactive; Activity [28]: 51%; Activity [29]: 1%; diameter of the inhibition zone (DIZ) [30]: inactive; MIC [31]: inactive; diameter of the inhibition zone (DIZ) [32]: inactive; diameter of the inhibition zone (DIZ) [33]: inactive; Activity [34]: 0%; diameter of the inhibition zone (DIZ) [35]: inactive; MIC [36]: inactive; Activity [37]: 0.7%; IC50 [38]: 51.1 µM |
